ChEMBL document CHEMBL4480372, “Design, synthesis, and in vitro and in vivo characterization of 1-{4-[4-(substituted)piperazin-1-yl]butyl}guanidines and their piperidine analogues as histamine H3 receptor antagonists” (Medchemcomm, 2019)
Each block holds one molecule with its values, some of them ahead of it. Activity calls are given as the source filed them. The calls are words filed in the database; no cut-off is given here.

Key:
Histamine H3 receptor [1] = target: Histamine H3 receptor (Rattus norvegicus, UniProt Q9QYN8); test: Displacement of [3H]-Nalpha-Methylhistamine from rat histamine H3 receptor expressed in HEK293T cell membranes after 120 mins by liquid scintillation counting analysis
Chain of Histamine H3 receptor (Rattus norvegicus, UniProt Q9QYN8) (Q9QYN8 whole entry): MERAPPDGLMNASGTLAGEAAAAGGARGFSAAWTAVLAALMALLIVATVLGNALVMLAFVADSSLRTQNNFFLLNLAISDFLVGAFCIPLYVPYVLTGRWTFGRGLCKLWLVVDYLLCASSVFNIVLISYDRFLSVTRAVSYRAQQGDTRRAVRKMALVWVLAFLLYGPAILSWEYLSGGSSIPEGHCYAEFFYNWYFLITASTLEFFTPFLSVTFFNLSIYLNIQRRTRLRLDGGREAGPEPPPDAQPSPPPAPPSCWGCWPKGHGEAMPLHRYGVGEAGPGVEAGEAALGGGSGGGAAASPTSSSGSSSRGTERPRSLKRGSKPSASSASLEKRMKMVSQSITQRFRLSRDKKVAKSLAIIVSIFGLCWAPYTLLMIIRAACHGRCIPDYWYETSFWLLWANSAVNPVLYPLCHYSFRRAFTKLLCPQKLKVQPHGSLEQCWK

Rattus norvegicus [2] = test: Effect on cerebral MAO activity in rat at 3 mg/kg, sc administered for 5 consecutive days measured at 24 hrs post last dose by radioisotopic assay; type: functional, organism-based
Outline: (§1)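 Cortex from rats given 3 mg kg⁻¹ per day s.c. for 5 days (n = 8) was taken 24 h after the last dose and homogenized in water. HNMT, MAO-A and MAO-B were measured radioisotopically. MAO-A used 5-[2-14C]hydroxytryptamine as substrate; MAO-B used β-[ethyl-1-¹⁴C]phenylethylamine. Clorgyline and deprenyl (final 10^-9 M) were used as inhibitors. Protein was measured by the Lowry method.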

[3] = target: Histamine H3 receptor (Rattus norvegicus) (UniProt Q9QYN8); test: Antagonist activity at rat histamine H3 receptor assessed as reduction in noradrenaline level in rat cortex at 3 mg/kg, sc administered for 5 consecutive days measured at 24 hrs post last dose by RIA or ELISA method; type: organism-based
Chain of Histamine H3 receptor (Rattus norvegicus) (Q9QYN8 whole entry): as above
Outline: (§2)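 Male rats aged 9-10 weeks (Wistar or Lewis, n = 8) received 3 mg kg⁻¹ per day s.c. for 5 days. Saline-dosed and ciproxifan-dosed groups were included. Rats were killed 24 h after the last injection. The cerebral cortex was dissected, frozen in liquid nitrogen, stored at -80 °C and homogenized in 3 volumes of water. Dopamine, noradrenaline and serotonin were measured by RIA; histamine by ELISA.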

Histamine H3 receptor [4] = target: Histamine H3 receptor (Homo sapiens, UniProt Q9Y5N1); test: Displacement of [3H]-Nalpha-Methylhistamine from recombinant human histamine H3 receptor expressed in HEK293 cells after 1 hr by liquid scintillation counting analysis; type: cell-based
Chain of Histamine H3 receptor (Homo sapiens, UniProt Q9Y5N1) (Q9Y5N1 whole entry): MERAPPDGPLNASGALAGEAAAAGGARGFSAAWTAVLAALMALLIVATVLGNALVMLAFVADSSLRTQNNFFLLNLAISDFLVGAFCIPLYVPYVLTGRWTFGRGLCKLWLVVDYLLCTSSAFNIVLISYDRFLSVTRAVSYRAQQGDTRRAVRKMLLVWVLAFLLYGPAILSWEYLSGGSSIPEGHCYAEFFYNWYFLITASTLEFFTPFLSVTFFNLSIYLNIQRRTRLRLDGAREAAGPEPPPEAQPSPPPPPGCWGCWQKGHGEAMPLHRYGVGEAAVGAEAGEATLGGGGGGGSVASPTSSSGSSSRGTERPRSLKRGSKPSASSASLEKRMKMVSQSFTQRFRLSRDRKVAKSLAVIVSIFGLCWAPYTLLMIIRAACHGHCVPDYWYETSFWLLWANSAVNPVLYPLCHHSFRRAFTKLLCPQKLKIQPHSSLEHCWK

Histamine H1 receptor [5] = target: T1, Histamine H1 receptor (Cavia porcellus, UniProt P31389); test: Antagonist activity at histamine H1 receptor in guinea pig ileum preincubated for 10 mins followed by histamine addition during 30 mins equilibration period with washing every 10 mins; conditions: read-out: pA2 (converted)
T1 sequence (P31389 whole entry): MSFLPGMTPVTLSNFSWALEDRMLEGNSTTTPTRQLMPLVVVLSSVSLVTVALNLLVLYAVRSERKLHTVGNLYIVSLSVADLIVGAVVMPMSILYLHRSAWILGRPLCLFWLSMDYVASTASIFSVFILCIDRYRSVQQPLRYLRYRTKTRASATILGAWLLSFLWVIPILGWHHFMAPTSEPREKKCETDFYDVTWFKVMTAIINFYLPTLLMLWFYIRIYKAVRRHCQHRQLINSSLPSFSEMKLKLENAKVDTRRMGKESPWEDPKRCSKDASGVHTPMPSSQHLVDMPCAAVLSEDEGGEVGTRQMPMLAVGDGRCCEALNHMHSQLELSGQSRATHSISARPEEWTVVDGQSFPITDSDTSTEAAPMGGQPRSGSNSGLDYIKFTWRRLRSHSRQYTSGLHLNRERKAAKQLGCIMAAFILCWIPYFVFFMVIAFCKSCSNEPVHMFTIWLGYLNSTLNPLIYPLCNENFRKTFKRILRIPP

Histamine H3 receptor [6] = target: T2, Histamine H3 receptor (Cavia porcellus, UniProt Q9JI35); test: Antagonist activity at histamine H3 receptor in guinea pig jejunum assessed as effect on […] inhibition of electrically evoked contraction treated 20 mins after […] and measured after 1 hr equilibration followed by compound wash out every 10 mins; type: tissue-based; conditions: read-out: pA2 (converted)
T2 sequence (Q9JI35 whole entry): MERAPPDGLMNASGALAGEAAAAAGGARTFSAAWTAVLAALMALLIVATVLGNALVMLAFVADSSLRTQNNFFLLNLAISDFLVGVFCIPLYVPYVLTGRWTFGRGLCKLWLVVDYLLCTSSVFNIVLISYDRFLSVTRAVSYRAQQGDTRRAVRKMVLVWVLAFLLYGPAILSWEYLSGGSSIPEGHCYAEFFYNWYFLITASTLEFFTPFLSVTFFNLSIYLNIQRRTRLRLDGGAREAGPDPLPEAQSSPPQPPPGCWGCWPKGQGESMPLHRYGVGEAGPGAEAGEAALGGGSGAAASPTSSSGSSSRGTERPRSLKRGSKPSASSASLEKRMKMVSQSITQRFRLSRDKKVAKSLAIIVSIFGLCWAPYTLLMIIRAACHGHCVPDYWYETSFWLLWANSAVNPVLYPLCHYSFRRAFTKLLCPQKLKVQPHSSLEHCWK
Outline: (§3)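 Guinea pig jejunum segments (2 cm) were electrically stimulated between platinum electrodes in Krebs buffer gassed with 95% O2/5% CO2 at 37 °C, with isotonic recording under 1.0 g tension. […] After 20 min, cumulative half-log (R)-α-methylhistamine concentration-response curves were recorded until the response stopped changing.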

[7] = target: Histamine H3 receptor (Rattus norvegicus) (UniProt Q9QYN8); test: Antagonist activity at rat histamine H3 receptor assessed as reduction in serotonin level in rat cortex at 3 mg/kg, sc administered for 5 consecutive days measured at 24 hrs post last dose by RIA or ELISA method; type: organism-based
Outline: as §2

Rattus norvegicus [8] = test: Effect on cerebral HNMT activity in rat at 3 mg/kg, sc administered for 5 consecutive days measured at 24 hrs post last dose by radioisotopic assay; type: functional, organism-based
Outline: as §1

Rattus norvegicus [9] = test: Reduction in pellet consumption in Wistar rat at 3 mg/kg, sc administered daily for 5 days relative to control; type: functional; set-up: scale not given: the % may be the effect or the level left
Outline: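 Male rats aged 9-10 weeks were housed singly in metabolic cages with free access to feed and water. Wistar rats were used for one compound and Lewis rats for the others. After 1 day of adaptation, baseline intake was averaged over 3 days. Dosing was 3 mg kg⁻¹ per day s.c. for 5 days (n = 8), with saline controls (0.2 ml per day). Intake was recorded each morning as g feed per 100 g body mass.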

[10] = target: Histamine H3 receptor (Rattus norvegicus) (UniProt Q9QYN8); test: Antagonist activity at rat histamine H3 receptor assessed as reduction in histamine level in rat cortex at 3 mg/kg, sc administered for 5 consecutive days measured at 24 hrs post last dose by RIA or ELISA method; type: organism-based
Outline: as §2

Histamine H4 receptor = Histamine H4 receptor (Homo sapiens, UniProt Q9H3N8); test: Displacement of [3H]histamine from human recombinant histamine H4 receptor expressed in CHO cell membranes after 1 hrs by liquid scintillation counting analysis
[11] = target: Histamine H3 receptor (Rattus norvegicus) (UniProt Q9QYN8); test: Antagonist activity at rat histamine H3 receptor assessed as reduction in dopamine level in rat cortex at 3 mg/kg, sc administered for 5 consecutive days measured at 24 hrs post last dose by RIA or ELISA method; type: organism-based
Outline: as §2

Homo sapiens = species: Homo sapiens; test: Selectivity ratio of Ki for recombinant human histamine H4 receptor expressed in CHO cell membranes to Ki for recombinant human histamine H3 receptor expressed in HEK293 cells; type: cell-based
Histamine H1 receptor [12] = target: T1, Histamine H1 receptor; test: (§4) Antagonist activity at histamine H1 receptor in guinea pig ileum preincubated for 10 mins followed by histamine addition during 30 mins equilibration period with washing every 10 mins; type: tissue-based; conditions: read-out: pA2 (converted)
Histamine H3 receptor [13] = target: T2, Histamine H3 receptor; test: Antagonist activity at histamine H3 receptor in guinea pig jejunum assessed as effect on […] inhibition of electrically evoked contraction treated 20 mins after […]; type: tissue-based; conditions: read-out: pA2 (converted)
Outline: as §3

Rattus norvegicus [14] = test: Reduction in food consumption in Lewis rat at 3 mg/kg, sc administered daily for 5 days relative to control; set-up: scale not given: the % may be the effect or the level left
[15] = target: Histamine H1 receptor (Cavia porcellus) (UniProt P31389); test: as §4; type: tissue-based
Chain of Histamine H1 receptor (Cavia porcellus) (P31389 whole entry): as the sequence (P31389 whole entry) above

Compound: N=C(N)N(CCCCN1CCN(CCCCCCCOc2ccccc2)CC1)Cc1ccccc1
Ki (Histamine H3 receptor [1]): 12.6 nM
Activity (Rattus norvegicus [2]): inactive
Activity [3]: inactive
Ki (Histamine H3 receptor [4]): 158 nM
Kb (Histamine H1 receptor [5]): 200 nM
Activity (Rattus norvegicus [14]): Active
Activity [7]: Active
Activity (Rattus norvegicus [8]): inactive
Activity [10]: inactive
Ki (Histamine H4 receptor): 3240 nM
Activity [11]: Active
Ratio Ki (Homo sapiens): 20.9

Compound: O=C(c1ccc(OCCCc2c[nH]cn2)cc1)C1CC1
Activity (Rattus norvegicus [14]): Active

Compound: N=C(NCCCCN1CCN(CCCCCCCOc2ccccc2)CC1)NCc1ccccc1
Kb (Histamine H1 receptor [12]): 79.4 nM
Kb (Histamine H3 receptor [13]): 7.94 nM

Compound: S=C(NC1CCCCC1)N1CCC(c2cnc[nH]2)CC1 [THIOPERAMIDE]
Kb (Histamine H3 receptor [13]): 1.05 nM

Compound: c1ccc(OCCCCCCCN2CCN(CCCCCCCOc3ccccc3)CC2)cc1
pA2 [15]: inactive
Kb (Histamine H3 receptor [13]): 1660 nM

Compound: N=C(N)N(CCCCN1CCN(CCCCN(Cc2ccc(C(F)(F)F)cc2)C(=N)N)CC1)Cc1ccc(C(F)(F)F)cc1
Kb (Histamine H1 receptor [12]): 60.3 nM
Kb (Histamine H3 receptor [13]): 10.2 nM

Compound: N=C(N)N(CCCCCCCOc1ccccc1)Cc1ccccc1
Kb (Histamine H1 receptor [12]): 158 nM
Kb (Histamine H3 receptor [13]): 1660 nM

Second part, led by results:

Ki (Histamine H3 receptor [1]): 15.8 nM
Activity [3]: inactive
Ki (Histamine H3 receptor [4]): 145 nM
Kb (Histamine H1 receptor [5]): 224 nM
Kb (Histamine H3 receptor [6]): 3.72 nM
Activity [7]: Active
Activity [10]: inactive
Ki (Histamine H4 receptor): 1200 nM
Activity [11]: Active
Compound: N=C(N)N(CCCCN1CCN(CCCCCCCOc2ccccc2)CC1)Cc1ccc([N+](=O)[O-])cc1
Activity (Rattus norvegicus [2]): inactive
Activity (Rattus norvegicus [8]): inactive
Activity (Rattus norvegicus [9]): 10%
Ratio Ki (Homo sapiens): 8.3

Kb (Histamine H1 receptor [12]): 126 nM
Kb (Histamine H3 receptor [13]): 4.47 nM
Compound: N=C(N)N(CCCCC1CCN(CCCCCCCOc2ccccc2)CC1)Cc1ccc(C(F)(F)F)cc1

Kb (Histamine H1 receptor [12]): 66.1 nM
Kb (Histamine H3 receptor [13]): 10.7 nM
Compound: N=C(NCCCCN1CCN(CCCCCCCOc2ccccc2)CC1)NCc1ccc(C(F)(F)F)cc1

Ki (Histamine H3 receptor [1]): 25.1 nM
Activity [3]: inactive
Ki (Histamine H3 receptor [4]): 275 nM
Kb (Histamine H1 receptor [5]): 240 nM
Kb (Histamine H3 receptor [6]): 15.8 nM
Activity [7]: Active
Activity [10]: inactive
Ki (Histamine H4 receptor): 1070 nM
Activity [11]: Active
Compound: N=C(N)N(CCCCN1CCN(CCCCCCCOc2ccccc2)CC1)Cc1ccc(Cl)cc1
Activity (Rattus norvegicus [2]): inactive
Activity (Rattus norvegicus [14]): 13.5%
Activity (Rattus norvegicus [8]): inactive
Ratio Ki (Homo sapiens): 3.9

Kb (Histamine H1 receptor [12]): 107 nM
Kb (Histamine H3 receptor [13]): 50.1 nM
Compound: N#C/N=C(\N)N(CCCCN1CCN(CCCCCCCOc2ccccc2)CC1)Cc1ccccc1

Kb (Histamine H1 receptor [5]): 347 nM
Compound: N=C(N)N(CCCCN1CCN(CCCCCCCOc2ccccc2)CC1)Cc1ccc(C(F)(F)F)cc1

Kb (Histamine H1 receptor [12]): 64.6 nM
Kb (Histamine H3 receptor [13]): 12.6 nM
Compound: N=C(N)N(CCCCN1CCC(CCCCCCCOc2ccccc2)CC1)Cc1ccc(C(F)(F)F)cc1
